Source: ChEMBL document CHEMBL4196177, “Synthesis, Evaluation, and Structure-Activity Relationship Study of Lanosterol Derivatives To Reverse Mutant-Crystallin-Induced Protein Aggregation” (J Med Chem, 2018)
Activity calls are given as the source filed them. The rule behind the calls is not given here.

Tests used:
Format in all cases: cell-based
[1] = test system: T1, Alpha-crystallin B chain (Homo sapiens), P02511 [R120G]; assay: Inhibition of alpha-crystallin B R120G mutant (unknown origin)-induced intracellular protein aggregation expressed in human HeLa cells at 4 uM incubated for 6 to 8 hrs by fluorescence microscopy relative to untreated control
T1 sequence (whole entry): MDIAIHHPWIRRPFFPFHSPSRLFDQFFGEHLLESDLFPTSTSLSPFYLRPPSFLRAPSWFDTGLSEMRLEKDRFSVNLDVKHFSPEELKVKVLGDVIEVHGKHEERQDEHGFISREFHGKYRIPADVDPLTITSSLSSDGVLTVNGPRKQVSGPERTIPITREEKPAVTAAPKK
In short: (§1)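 Cells were transfected with mutant crystallin constructs using Lipofectamine 2000 and cultured for 16 h until the overexpressed mutants formed aggregates. Compounds were then added to the culture medium and incubated for 6~8 h. Aggregate dissolution was scored by fluorescence microscopy. For αB R120G, % inhibition at 0.4 and 4 µM was calculated against DMSO-treated cells; values are mean ± error.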

[2] = test system: T1, Alpha-crystallin B chain (Homo sapiens), P02511 [R120G]; assay: Inhibition of alpha-crystallin B R120G mutant (unknown origin)-induced intracellular protein aggregation expressed in human HLE-B3 cells at 4 uM incubated for 6 to 8 hrs by fluorescence microscopy relative to untreated control; in short: as §1
[3] = test system: T2, Gamma-crystallin D (Homo sapiens), P07320 [W43R]; assay: Inhibition of gamma-crystallin D W43R mutant (unknown origin)-induced intracellular protein aggregation expressed in human HeLa cells at 0.4 uM incubated for 6 to 8 hrs by fluorescence microscopy relative to untreated control
T2 sequence (whole entry): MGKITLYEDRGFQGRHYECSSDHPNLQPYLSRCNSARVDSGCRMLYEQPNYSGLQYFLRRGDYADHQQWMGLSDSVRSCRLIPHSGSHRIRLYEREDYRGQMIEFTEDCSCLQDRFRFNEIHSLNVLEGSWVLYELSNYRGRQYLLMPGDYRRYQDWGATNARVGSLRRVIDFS

[4] = test system: T3, Beta-crystallin B2 (Homo sapiens), P43320 [V187E]; assay: Inhibition of beta-crystallin B2 V187E mutant (unknown origin)-induced intracellular protein aggregation expressed in human HLE-B3 cells at 4 uM incubated for 6 to 8 hrs by fluorescence microscopy relative to untreated control
T3 sequence (whole entry): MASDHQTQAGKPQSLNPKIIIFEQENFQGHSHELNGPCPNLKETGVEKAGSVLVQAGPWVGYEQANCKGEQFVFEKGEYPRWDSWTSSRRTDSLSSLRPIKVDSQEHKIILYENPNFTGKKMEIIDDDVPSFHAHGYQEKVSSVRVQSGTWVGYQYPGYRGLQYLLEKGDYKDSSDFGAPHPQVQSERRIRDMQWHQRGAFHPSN

[5] = test system: T4, Gamma-crystallin C (Homo sapiens), P07315 [G129C]; assay: Inhibition of gamma-crystallin C G129C mutant (unknown origin)-induced intracellular protein aggregation expressed in human HLE-B3 cells at 4 uM incubated for 6 to 8 hrs by fluorescence microscopy relative to untreated control
T4 sequence (whole entry): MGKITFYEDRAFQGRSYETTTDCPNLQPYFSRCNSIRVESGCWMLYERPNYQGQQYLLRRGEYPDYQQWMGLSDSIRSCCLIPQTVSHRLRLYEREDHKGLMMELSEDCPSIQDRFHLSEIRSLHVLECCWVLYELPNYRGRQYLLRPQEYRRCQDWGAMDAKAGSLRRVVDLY

[6] = test system: T2, Gamma-crystallin D (Homo sapiens), P07320 [W43R]; assay: Inhibition of gamma-crystallin D W43R mutant (unknown origin)-induced intracellular protein aggregation expressed in human HLE-B3 cells at 4 uM incubated for 6 to 8 hrs by fluorescence microscopy relative to untreated control
[7] = test system: T4, Gamma-crystallin C (Homo sapiens), P07315 [G129C]; assay: Inhibition of gamma-crystallin C G129C mutant (unknown origin)-induced intracellular protein aggregation expressed in human HeLa cells at 0.4 uM incubated for 6 to 8 hrs by fluorescence microscopy relative to untreated control
[8] = test system: T1, Alpha-crystallin B chain (Homo sapiens), P02511 [R120G]; assay: Inhibition of alpha-crystallin B R120G mutant (unknown origin)-induced intracellular protein aggregation expressed in human HeLa cells at 0.4 uM incubated for 6 to 8 hrs by fluorescence microscopy relative to untreated control; in short: as §1
[9] = test system: T2, Gamma-crystallin D (Homo sapiens), P07320 [W43R]; assay: Inhibition of gamma-crystallin D W43R mutant (unknown origin)-induced intracellular protein aggregation expressed in human HeLa cells at 4 uM incubated for 6 to 8 hrs by fluorescence microscopy relative to untreated control
[10] = test system: T1, Alpha-crystallin B chain (Homo sapiens), P02511 [R120G]; assay: Inhibition of alpha-crystallin B R120G mutant (unknown origin)-induced intracellular protein aggregation expressed in human HLE-B3 cells at 0.4 uM incubated for 6 to 8 hrs by fluorescence microscopy relative to untreated control; in short: as §1
[11] = test system: T5, Alpha-crystallin A chain (Homo sapiens), P02489 [Y118D]; assay: Inhibition of alpha-crystallin A Y118D mutant (unknown origin)-induced intracellular protein aggregation expressed in human HLE-B3 cells at 0.4 uM incubated for 6 to 8 hrs by fluorescence microscopy relative to untreated control
T5 sequence (whole entry): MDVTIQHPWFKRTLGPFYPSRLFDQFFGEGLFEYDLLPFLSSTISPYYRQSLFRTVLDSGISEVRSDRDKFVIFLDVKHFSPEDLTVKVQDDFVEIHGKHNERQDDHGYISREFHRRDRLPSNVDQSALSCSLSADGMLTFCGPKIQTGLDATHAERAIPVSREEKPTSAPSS

[12] = test system: T4, Gamma-crystallin C (Homo sapiens), P07315 [G129C]; assay: Inhibition of gamma-crystallin C G129C mutant (unknown origin)-induced intracellular protein aggregation expressed in human HeLa cells at 4 uM incubated for 6 to 8 hrs by fluorescence microscopy relative to untreated control
[13] = test system: T5, Alpha-crystallin A chain (Homo sapiens), P02489 [Y118D]; assay: Inhibition of alpha-crystallin A Y118D mutant (unknown origin)-induced intracellular protein aggregation expressed in human HeLa cells at 0.4 uM incubated for 6 to 8 hrs by fluorescence microscopy relative to untreated control
[14] = test system: T5, Alpha-crystallin A chain (Homo sapiens), P02489 [Y118D]; assay: Inhibition of alpha-crystallin A Y118D mutant (unknown origin)-induced intracellular protein aggregation expressed in human HLE-B3 cells at 4 uM incubated for 6 to 8 hrs by fluorescence microscopy relative to untreated control
[15] = test system: T3, Beta-crystallin B2 (Homo sapiens), P43320 [V187E]; assay: Inhibition of beta-crystallin B2 V187E mutant (unknown origin)-induced intracellular protein aggregation expressed in human HeLa cells at 0.4 uM incubated for 6 to 8 hrs by fluorescence microscopy relative to untreated control
[16] = test system: T3, Beta-crystallin B2 (Homo sapiens), P43320 [V187E]; assay: Inhibition of beta-crystallin B2 V187E mutant (unknown origin)-induced intracellular protein aggregation expressed in human HeLa cells at 4 uM incubated for 6 to 8 hrs by fluorescence microscopy relative to untreated control
[17] = test system: T5, Alpha-crystallin A chain (Homo sapiens), P02489 [Y118D]; assay: Inhibition of alpha-crystallin A Y118D mutant (unknown origin)-induced intracellular protein aggregation expressed in human HeLa cells at 4 uM incubated for 6 to 8 hrs by fluorescence microscopy relative to untreated control
[18] = test system: T4, Gamma-crystallin C (Homo sapiens), P07315 [G129C]; assay: Inhibition of gamma-crystallin C G129C mutant (unknown origin)-induced intracellular protein aggregation expressed in human HLE-B3 cells at 0.4 uM incubated for 6 to 8 hrs by fluorescence microscopy relative to untreated control
[19] = test system: T2, Gamma-crystallin D (Homo sapiens), P07320 [W43R]; assay: Inhibition of gamma-crystallin D W43R mutant (unknown origin)-induced intracellular protein aggregation expressed in human HLE-B3 cells at […] incubated for 6 to 8 hrs by fluorescence microscopy relative to untreated control
[20] = test system: T3, Beta-crystallin B2 (Homo sapiens), P43320 [V187E]; assay: Inhibition of beta-crystallin B2 V187E mutant (unknown origin)-induced intracellular protein aggregation expressed in human HLE-B3 cells at 0.4 uM incubated for 6 to 8 hrs by fluorescence microscopy relative to untreated control

Row | Structure (SMILES) | inhibition [1] | inhibition [2] | inhibition [3] | inhibition [4] | inhibition [5] | inhibition [6] | inhibition [7] | inhibition [8] | inhibition [9] | inhibition [10] | inhibition [11] | inhibition [12] | inhibition [13] | inhibition [14] | inhibition [15] | inhibition [16] | inhibition [17] | inhibition [18] | inhibition [19] | inhibition [20]
1 | C[C@H](CCCC(C)(C)O)[C@H]1CC[C@@]2(C)C3=C(CC[C@]12C)[C@@]1(C)CC[C@H](O)C(C)(C)[C@@H]1CC3 | Active | Active | Active | Active | Active | Active | Active | Active | Active | Active | Active | Active | Active | Active | Active | Active | Active | Active | Active | Active
2 | C[C@H](CCCC(C)(C)O)[C@H]1CC[C@@]2(C)[C@@]34CC[C@H]5C(C)(C)/C(=N/O)CC[C@]5(C)[C@]3(CC[C@]12C)O4 | inactive | inactive | inactive | inactive | inactive | inactive | inactive | inactive | inactive | inactive | inactive | inactive | inactive | inactive | inactive | inactive | inactive | inactive | inactive | inactive

The next lines start with the values.

Row | inhibition [1] | inhibition [2] | inhibition [3] | inhibition [4] | inhibition [5] | inhibition [6] | inhibition [7] | inhibition [8] | inhibition [9] | inhibition [10] | inhibition [11] | inhibition [12] | inhibition [13] | inhibition [14] | inhibition [15] | inhibition [16] | inhibition [17] | inhibition [18] | inhibition [19] | inhibition [20] | Structure (SMILES)
3 | Active | Active | Active | Active | Active | Active | Active | Active | Active | Active | Active | Active | Active | Active | Active | Active | Active | Active | Active | Active | C[C@H](CCCC(C)(C)O)[C@H]1CC[C@@]2(C)C3=C(CC[C@]12C)[C@@]1(C)CCC(=O)C(C)(C)[C@@H]1CC3
4 | Active | Active | Active | Active | Active | Active | Active | Active | Active | Active | Active | Active | Active | Active | Active | Active | Active | Active | Active | Active | C[C@H](CCCC(C)(C)O)[C@H]1CC[C@@]2(C)C3=C(CC[C@]12C)[C@@]1(C)C[C@@H](F)[C@@H](O)C(C)(C)[C@@H]1CC3
5 | Active | Active | Active | Active | Active | Active | Active | Active | Active | Active | Active | Active | Active | Active | Active | Active | Active | Active | Active | Active | C[C@H](CCCC(C)(C)O)[C@H]1CC[C@@]2(C)C3=C(CC[C@]12C)[C@@]1(C)C[C@@H](F)[C@H](O)C(C)(C)[C@@H]1CC3
6 | Active | Active | Active | Active | Active | Active | Active | Active | Active | Active | Active | Active | Active | Active | Active | Active | Active | Active | Active | Active | C[C@H](CCCC(C)(C)O)[C@H]1CC[C@@]2(C)C3=CC[C@H]4C(C)(C)[C@@H](O)CC[C@]4(C)C3=CC[C@]12C
